The record followed here is ChEMBL document CHEMBL3425486, “Lathyrol diterpenes as modulators of P-glycoprotein dependent multidrug resistance: structure-activity relationship studies on Euphorbia factor L3 derivatives” (J Med Chem, 2015).

What is called IC50 is the concentration that inhibits the measured activity by half. As a reminder, the EC50 is the concentration at which the effect is half-maximal. A word on the logP: it is a log measure of how a compound divides between an organic and an aqueous phase.

Data set [1] in a line: Cytotoxicity against human MCF7/ADR cells assessed as reduction in cell viability after 48 hrs by SRB colorimetric assay. The format is functional, cell-based. As to conditions: NCI/ADR-RES. In a few lines: (§1)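 MCF-7 from ATCC and its stepwise ADR-selected resistant subline, grown in RPMI-1640 with 10% FBS and penicillin/streptomycin at 37 °C, 5% CO2. 1 × 10^4 cells/well exposed to graded compound concentrations for 48 h. Cells fixed with 10% TCA, stained with 0.4% SRB in 1% acetic acid, dye extracted with 10 mM Tris base, OD read at 490 nm. Taxol positive control.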
On the technique in general: Sulforhodamine B stains cellular protein and so reports cell mass.

The nature of data set [2]: Inhibition of P-gp in human MCF7/ADR cells assessed as reversal of multidrug resistance at 10 uM by measuring EC50 for adriamycin-induced cytotoxicity after 48 hrs by SRB colorimetric assay. Particulars: nci/adr-res.
The subject of another data set is MCF7. The data set can be described thus: Cytotoxicity against human MCF7 cells assessed as reduction in cell viability after 48 hrs by SRB colorimetric assay. The format is functional, cell-based. As to conditions: MCF7, 48 h. In a few lines:
as §1

In another data set the test system is NCI/ADR-RES. The data set is described as follows: Inhibition of P-gp in human MCF7/ADR cells assessed as reversal of multidrug resistance at 10 uM by measuring ratio of EC50(adriamycin)/EC50(adriamycin + compound) after 48 hrs by SRB colorimetric assay. The format is cell-based.
For data set [3], the target named is T1, ATP-dependent translocase ABCB1 (Homo sapiens, UniProt P08183). The data set is described as follows: Inhibition of P-gp in human MCF7/ADR cells assessed as reversal of multidrug resistance by measuring relative enhancement intensity for adriamycin-induced cytotoxicity at 10 uM after 48 hrs by SRB colorimetric assay. Particulars: nci/adr-res. Also on record: scale not given: the % may be the effect or the level left. The format is cell-based.

Data set [4] deals with T1, ATP-dependent translocase ABCB1. The data set can be described thus: Inhibition of P-gp in human MCF7/ADR cells assessed as forward scatter count of cells at 10 uM pre-treated for 1 hr at 37 degC followed by incubation with Rh123 for 1 hr by flow cytometry (reference value: 142.5 No unit). The format is cell-based. Particulars: nci/adr-res. In general terms: Flow cytometry measures light scatter and fluorescence of single cells or particles in a stream.

For data set [5] the target is unchanged. The data set is described as follows: Inhibition of P-gp in human MCF7/ADR cells assessed as side scatter count of cells at 20 uM pre-treated for 1 hr at 37 degC followed by incubation with Rh123 for 1 hr by flow cytometry (reference value: 100.6 No unit). The format is cell-based. As to conditions: nci/adr-res.
For data set [6] the target is unchanged. The data set can be described thus: Inhibition of P-gp in human MCF7/ADR cells assessed as side scatter count of cells at 2 uM pre-treated for 1 hr at 37 degC followed by incubation with Rh123 for 1 hr by flow cytometry (reference value: 100.6 No unit). The format is cell-based. Particulars: nci/adr-res.
For data set [7] the target is unchanged. The data set is described as follows: Inhibition of P-gp in human MCF7/ADR cells assessed as mean fluorescence intensity of cells at 20 uM pre-treated for 1 hr at 37 degC followed by incubation with Rh123 for 1 hr by flow cytometry (reference value: 108.1 +/- 43.9 No unit). The data set is classed as cell-based. As to conditions: nci/adr-res.
Data set [8] has the same target. The data set is described as follows: Inhibition of P-gp in human MCF7/ADR cells assessed as peak fluorescence intensity of cells at 20 uM pre-treated for 1 hr at 37 degC followed by incubation with Rh123 for 1 hr by flow cytometry (reference value: 87.3 No unit). The format is cell-based. Particulars: nci/adr-res.
Data set [9] has the same target. The data set is described as follows: Inhibition of P-gp in human MCF7/ADR cells assessed as forward scatter count of cells at 2 uM pre-treated for 1 hr at 37 degC followed by incubation with Rh123 for 1 hr by flow cytometry (reference value: 142.5 No unit). The data set is classed as cell-based. As to conditions: nci/adr-res.
Data set [10] shares this target. The data set is described as follows: Inhibition of P-gp in human MCF7/ADR cells assessed as forward scatter count of cells at 20 uM pre-treated for 1 hr at 37 degC followed by incubation with Rh123 for 1 hr by flow cytometry (reference value: 142.5 No unit). The data set is classed as cell-based. Particulars: nci/adr-res.
The target is the same in data set [11]. The data set is described as follows: Inhibition of P-gp in human MCF7/ADR cells assessed as peak fluorescence intensity of cells at 10 uM pre-treated for 1 hr at 37 degC followed by incubation with Rh123 for 1 hr by flow cytometry (reference value: 87.3 No unit). The data set is classed as cell-based. Particulars: nci/adr-res.
The target is the same in data set [12]. The data set is described as follows: Inhibition of P-gp in human MCF7/ADR cells assessed as mean fluorescence intensity of cells at 10 uM pre-treated for 1 hr at 37 degC followed by incubation with Rh123 for 1 hr by flow cytometry (reference value: 108.1 +/- 43.9 No unit). The format is cell-based. As to conditions: nci/adr-res.
Data set [13] has the same target. The data set can be described thus: Inhibition of P-gp in human MCF7/ADR cells assessed as side scatter count of cells at 10 uM pre-treated for 1 hr at 37 degC followed by incubation with Rh123 for 1 hr by flow cytometry (reference value: 100.6 No unit). As to conditions: nci/adr-res. The format is cell-based.
Data set [14] shares this target. The data set can be described thus: Inhibition of P-gp in human MCF7/ADR cells assessed as peak fluorescence intensity of cells at 2 uM pre-treated for 1 hr at 37 degC followed by incubation with Rh123 for 1 hr by flow cytometry (reference value: 87.3 No unit). The format is cell-based. As to conditions: nci/adr-res.
For data set [15] the target is unchanged. The data set is described as follows: Inhibition of P-gp in human MCF7/ADR cells assessed as mean fluorescence intensity of cells at 2 uM pre-treated for 1 hr at 37 degC followed by incubation with Rh123 for 1 hr by flow cytometry (reference value: 108.1 +/- 43.9 No unit). The format is cell-based. As to conditions: nci/adr-res.
Data set [16] shares this target. The data set is described as follows: Inhibition of P-gp in human MCF7/ADR cells assessed as mean fluorescence intensity of cells pre-treated for 1 hr at 37 degC followed by incubation with Rh123 for 1 hr by flow cytometry. The format is cell-based. As to conditions: nci/adr-res.
Data set [17] is described as follows: Lipophilicity, log P of the compound. The format is physicochemical. As to conditions: octanol/water.

Where only a bound is given, the exact number is not on record here.

T1 sequence (P08183 whole entry): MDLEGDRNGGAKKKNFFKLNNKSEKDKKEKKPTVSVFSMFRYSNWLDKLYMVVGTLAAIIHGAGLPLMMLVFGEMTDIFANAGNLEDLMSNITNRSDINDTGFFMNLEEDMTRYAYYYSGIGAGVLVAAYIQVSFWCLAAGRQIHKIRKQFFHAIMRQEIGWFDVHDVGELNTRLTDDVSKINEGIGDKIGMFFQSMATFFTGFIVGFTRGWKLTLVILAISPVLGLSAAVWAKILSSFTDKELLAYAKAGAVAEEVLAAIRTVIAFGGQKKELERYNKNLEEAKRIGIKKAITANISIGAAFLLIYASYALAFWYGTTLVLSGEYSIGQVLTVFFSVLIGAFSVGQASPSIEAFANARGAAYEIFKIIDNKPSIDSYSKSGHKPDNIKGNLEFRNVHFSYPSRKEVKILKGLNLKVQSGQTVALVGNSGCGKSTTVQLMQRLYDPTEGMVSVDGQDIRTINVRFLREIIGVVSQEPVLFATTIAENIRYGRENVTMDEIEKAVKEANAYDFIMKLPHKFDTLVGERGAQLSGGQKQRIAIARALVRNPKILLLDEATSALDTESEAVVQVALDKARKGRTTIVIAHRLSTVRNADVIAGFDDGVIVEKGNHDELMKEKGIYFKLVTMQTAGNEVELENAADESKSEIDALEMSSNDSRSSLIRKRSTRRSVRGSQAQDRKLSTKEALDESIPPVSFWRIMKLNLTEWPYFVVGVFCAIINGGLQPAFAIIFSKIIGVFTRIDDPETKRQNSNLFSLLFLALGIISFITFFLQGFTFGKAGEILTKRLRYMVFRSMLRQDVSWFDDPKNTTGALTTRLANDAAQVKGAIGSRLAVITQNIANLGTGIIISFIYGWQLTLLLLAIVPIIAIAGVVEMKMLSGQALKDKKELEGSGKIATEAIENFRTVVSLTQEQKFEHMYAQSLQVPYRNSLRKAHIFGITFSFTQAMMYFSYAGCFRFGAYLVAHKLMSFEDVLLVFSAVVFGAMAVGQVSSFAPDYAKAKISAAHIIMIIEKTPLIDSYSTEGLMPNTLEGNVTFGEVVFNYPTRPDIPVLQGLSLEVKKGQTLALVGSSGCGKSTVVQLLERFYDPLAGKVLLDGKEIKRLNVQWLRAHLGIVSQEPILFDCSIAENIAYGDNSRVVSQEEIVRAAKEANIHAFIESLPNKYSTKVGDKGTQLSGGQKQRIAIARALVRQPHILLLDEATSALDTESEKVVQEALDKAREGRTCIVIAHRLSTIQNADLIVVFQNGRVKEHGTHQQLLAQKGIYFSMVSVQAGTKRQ

For `C=C1CC[C@H]2[C@@H](/C=C(\C)C(=O)[C@@]3(O)C[C@H](C)[C@H](O)[C@@H]3[C@H]1OC(=O)CCCCC)C2(C)C`, the figures for the half-maximal inhibitory concentration (IC50) (in data set [1]; in the data set with MCF7) were 46.1 µM and 18.1 µM, respectively. In addition, the EC50 in [2] amounted to 11.45 µM. The Ratio EC50 with NCI/ADR-RES stood at 3. Also, the Activity in data set [3] was found to be 9.1%.

With `C=C1CC[C@H]2[C@@H](/C=C(\C)C(=O)[C@@]3(O)C[C@H](C)[C@H](OC(=O)CCCCC)[C@@H]3[C@H]1OC(=O)CCCCC)C2(C)C`, the values for the IC50 (in data set [1]; with MCF7) were more than 100 µM and 47.1 µM, respectively. For the same compound, in data set [2], the concentration giving a half-maximal response (EC50) was 18.51 µM. In addition, in the data set with NCI/ADR-RES, the Ratio EC50 was determined as 1.9. Moreover, the Activity in data set [3] is recorded as 5.8%.

For the compound `C=C1CC[C@H]2[C@@H]([C@@H]3O[C@]4(C[C@H](C)[C@H](OC(=O)/C=C/c5ccccc5)[C@@H]4[C@H]1OC(=O)/C=C/c1ccccc1)C(=O)[C@H]3C)C2(C)C`, the IC50 was more than 100 µM in [1] and 64.2 µM with MCF7. In [2], the EC50 stood at 9.68 µM. In the data set with NCI/ADR-RES, the Ratio EC50 worked out at 3.6. The Activity in data set [3] is reported as 2.1%.

With `C=C1CC[C@H]2[C@@H](/C=C(\C)C(=O)[C@@]3(O)C[C@H](C)[C@H](OC(=O)c4ccccc4)[C@@H]3[C@H]1OC(=O)c1ccccc1)C2(C)C`, the Activity came out at 144.5 in [4]; 102 in data set [5]; 102.7 in [6]; 196.8 in data set [8]; 146.8 in data set [9]; 148.1 in data set [10]. In addition, the Activity is reported as 215.4 in data set [11], 104.4 in data set [13], 215.4 in data set [14] and 23.9% in data set [3]. The results for the Flu intensity in [7], in data set [12] and in data set [15] were 204.8, 204.8 and 197.5, respectively. The IC50 came to 63.8 µM in data set [1] and 13.2 µM with MCF7. Moreover, the Ratio EC50 with NCI/ADR-RES came out at 34.4.

Regarding `C=C1CC[C@H]2[C@@H](/C=C(\C)C(=O)[C@@]3(O)C[C@H](C)[C@H](OC(=O)CC)[C@@H]3[C@H]1OC(=O)Cc1cccc3ccccc13)C2(C)C`, the Activity stood at 137.9 in [4]; 100.9 in data set [5]; 94.8 in [6]; 235.8 in data set [8]; 138.5 in data set [9]; 131.4 in [10]. Besides, the Activity in data set [11] is recorded as 188.2; in data set [13], 101.2; in data set [14] it was 143.5; in [3], 14.4%. In addition, the figures for the Flu intensity in data set [7], in data set [12] and in data set [15] were 204.6, 167.8 and 149.4, respectively. The results for the 50% inhibitory concentration (IC50) (in data set [1]; with MCF7) were 75.7 µM and 9.73 µM, respectively. In addition, the “inhibition (INH)” value in data set [16] is given as “Dose-dependent effect”. Besides, in the data set on NCI/ADR-RES, the Ratio EC50 turned out to be 28.6.

`C=C1CC[C@H]2[C@@H](/C=C(\C)C(=O)[C@@]3(O)C[C@H](C)[C@H](OC(=O)CC)[C@@H]3[C@H]1OC(=O)c1ccccc1)C2(C)C`: the concentration for half-maximal inhibition (IC50) in data set [1] was 63.3 µM; in the data set on MCF7, 8.47 µM. Besides, in [2], the EC50 amounted to 4.22 µM. Further, in the data set on NCI/ADR-RES, the Ratio EC50 came out at 8.2. Moreover, the Activity in data set [3] was found to be 12.1%.

For the compound `C=C1CC[C@H]2[C@@H]([C@@H]3O[C@]4(C[C@H](C)[C@H](OC(=O)c5ccccc5)[C@@H]4[C@H]1OC(=O)c1ccccc1)C(=O)[C@H]3C)C2(C)C`, the IC50 in data set [1] is more than 100 µM; in the data set with MCF7, 34.9 µM. The concentration giving a half-maximal response (EC50) in data set [2] was found to be 20.49 µM. Further, in the data set on NCI/ADR-RES, the Ratio EC50 came out at 1.7. Besides, the Activity in data set [3] was found to be 4.3%.

In the case of `C=C1CC[C@H]2[C@@H](/C=C(\C)C(=O)[C@@]3(O)C[C@H](C)[C@H](O)[C@@H]3[C@H]1OC(=O)Cc1cccc3ccccc13)C2(C)C`, the Activity in data set [4] was found to be 148.5; in data set [5], 94.2; in data set [6], 96.3; in data set [8], 205.9; in data set [9] it was 134.9; in data set [10], 138.7. For the same compound, the Activity is reported as 196.8 in data set [11], 102.2 in data set [13], 131.1 in data set [14] and 15.5% in data set [3]. Further, the Flu intensity in data set [7] worked out at 182.1; in data set [12], 168.1; in data set [15], 141.1. The IC50 was 33.7 µM in data set [1] and 10.5 µM in the data set with MCF7. Besides, the Ratio EC50 in the data set with NCI/ADR-RES was found to be 16.

Take `C=C1CC[C@H]2[C@@H]([C@@H]3O[C@]4(C[C@H](C)[C@H](OC(C)=O)[C@@H]4[C@H]1OC(C)=O)C(=O)[C@H]3C)C2(C)C`: the figures for the half-maximal inhibitory concentration (IC50) (in data set [1]; in the data set on MCF7) were more than 100 µM and 12.7 µM, respectively. The 50% effective concentration (EC50) in [2] stood at 3.23 µM. Besides, the logP in data set [17] is 3.4. Besides, in the data set with NCI/ADR-RES, the Ratio EC50 was 10.7. Also, the Activity in data set [3] is on record as 13%.

As for `C=C1CC[C@H]2[C@@H](/C=C(\C)C(=O)[C@@]3(O)C[C@H](C)[C@H](OC(=O)CCC)[C@@H]3[C@H]1OC(=O)CCC)C2(C)C`, the concentration for half-maximal inhibition (IC50) was 50.9 µM in data set [1] and 18.5 µM in the data set with MCF7. Further, the concentration giving a half-maximal response (EC50) in [2] came out at 14.49 µM. Moreover, the Ratio EC50 in the data set with NCI/ADR-RES amounted to 2.4. Also, the Activity in [3] was found to be 4%.

In the case of `COc1ccc(CCN(C)CCCC(C#N)(c2ccc(OC)c(OC)c2)C(C)C)cc1OC` (stereo unspecified), the Activity in data set [5] is recorded as 92.2; in data set [8] it was 157.1; in data set [10], 137.4; in data set [3], 8.4%. In addition, in data set [7], the Flu intensity is 170. For the same compound, in the data set with NCI/ADR-RES, the Ratio EC50 worked out at 7.1.
